Measured values taken from ChEMBL document CHEMBL3098105, “7,7'-Diazaindirubin--a small molecule inhibitor of casein kinase 2 in vitro and in cells” (Bioorg Med Chem, 2014).

Tests used:
[1] = target: Tyrosine-protein kinase Mer (Homo sapiens) (UniProt Q12866); assay: Inhibition of human Mer assessed as residual activity at 1 uM relative to control
[2] = target: Dual specificity mitogen-activated protein kinase kinase 6 (Homo sapiens) (UniProt P52564); assay: Inhibition of human MKK6 assessed as residual activity at 1 uM relative to control
SF-295 = assay: Antiproliferative activity against human SF295 cells after 3 days by sulforhodamine B assay; type: functional; details: SF-295, 72 h
In short: (§1)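 Tested in the NCI 60 cell line panel. GI50 is the concentration giving 50% inhibition of cell growth, and values are the mean of two series of tests.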

[3] = target: Proto-oncogene tyrosine-protein kinase Src (Homo sapiens) (UniProt P12931); assay: Inhibition of SRC (unknown origin) assessed as residual activity at 1 uM relative to control
[4] = target: Receptor-interacting serine/threonine-protein kinase 2 (Homo sapiens) (UniProt O43353); assay: Inhibition of human RIPK2 assessed as residual activity at 1 uM relative to control
[5] = target: Serine/threonine-protein kinase ULK3 (Homo sapiens) (UniProt Q6PHR2); assay: Inhibition of human ULK3 assessed as residual activity at 1 uM relative to control
[6] = target: Vascular endothelial growth factor receptor 2 (Homo sapiens) (UniProt P35968); assay: Inhibition of human KDR assessed as residual activity at 1 uM relative to control
U-251 = assay: Antiproliferative activity against human U251 cells after 3 days by sulforhodamine B assay; type: functional; details: U-251, 72 h
[7] = target: Protein kinase C eta type (Homo sapiens) (UniProt P24723); assay: Inhibition of human PKCeta assessed as residual activity at 1 uM relative to control
[8] = target: T1, Cyclin-dependent kinase 4/cyclin D1 (Homo sapiens) (UniProt P11802+P24385); assay: Inhibition of CDK4/CycD1 (unknown origin) assessed as residual activity at 1 uM relative to control; type: protein-complex assay
[9] = target: T2, Aurora kinase A (Homo sapiens) (UniProt O14965); assay: Inhibition of Aurora-A (unknown origin) assessed as residual activity at 1 uM relative to control
T2 sequence (whole entry): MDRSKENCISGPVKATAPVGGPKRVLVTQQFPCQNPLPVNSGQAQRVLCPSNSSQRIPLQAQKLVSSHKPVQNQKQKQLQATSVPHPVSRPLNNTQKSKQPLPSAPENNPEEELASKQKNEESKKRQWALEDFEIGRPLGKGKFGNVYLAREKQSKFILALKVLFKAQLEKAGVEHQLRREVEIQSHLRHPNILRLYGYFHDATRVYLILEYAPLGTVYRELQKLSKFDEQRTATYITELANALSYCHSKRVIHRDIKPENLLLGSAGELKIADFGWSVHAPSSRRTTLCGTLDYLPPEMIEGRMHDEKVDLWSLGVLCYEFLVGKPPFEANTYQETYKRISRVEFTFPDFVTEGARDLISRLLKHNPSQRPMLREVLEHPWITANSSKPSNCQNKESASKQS

[10] = target: Aurora kinase C (Homo sapiens) (UniProt Q9UQB9); assay: Inhibition of Aurora-C (unknown origin) assessed as residual activity at 1 uM relative to control
[11] = target: Serine/threonine-protein kinase 33 (Homo sapiens) (UniProt Q9BYT3); assay: Inhibition of human STK33 assessed as residual activity at 1 uM relative to control
[12] = target: Tyrosine-protein kinase receptor TYRO3 (Homo sapiens) (UniProt Q06418); assay: Inhibition of human Rse assessed as residual activity at 1 uM relative to control
[13] = target: Eukaryotic elongation factor 2 kinase (Homo sapiens) (UniProt O00418); assay: Inhibition of human eEF-2K assessed as residual activity at 1 uM relative to control
[14] = target: Homeodomain-interacting protein kinase 3 (Homo sapiens) (UniProt Q9H422); assay: Inhibition of human HIPK3 assessed as residual activity at 1 uM relative to control
[15] = Antiproliferative activity against human HCC2998 cells after 3 days by sulforhodamine B assay; type: functional; details: HCC 2998, 72 h; in short: as §1
[16] = target: Insulin-like growth factor 1 receptor (Homo sapiens) (UniProt P08069); assay: Inhibition of IGF1-R (unknown origin) assessed as residual activity at 1 uM relative to control
[17] = target: CDK2/Cyclin A2 (Homo sapiens) (UniProt P24941+P20248); assay: Inhibition of CDK2/CycA (unknown origin) assessed as residual activity at 1 uM relative to control; type: protein-complex assay
[18] = target: Epidermal growth factor receptor (Homo sapiens) (UniProt P00533); assay: Inhibition of human EGFR assessed as residual activity at 1 uM relative to control
[19] = target: Serine/threonine-protein kinase Chk2 (Homo sapiens) (UniProt O96017); assay: Inhibition of CHK2 (unknown origin) assessed as residual activity at 1 uM relative to control
[20] = target: Protein-tyrosine kinase 6 (Homo sapiens) (UniProt Q13882); assay: Inhibition of human BRK assessed as residual activity at 1 uM relative to control
[21] = target: Macrophage colony-stimulating factor 1 receptor (Homo sapiens) (UniProt P07333); assay: Inhibition of human Fms assessed as residual activity at 1 uM relative to control
[22] = target: Tyrosine-protein kinase Lyn (Homo sapiens) (UniProt P07948); assay: Inhibition of human Lyn assessed as residual activity at 1 uM relative to control
[23] = target: T1, Cyclin-dependent kinase 4/cyclin D1 (Homo sapiens); assay: Inhibition of CDK4/CycD1 (unknown origin) assessed as residual activity at 10 uM relative to control; type: protein-complex assay
[24] = target: Tyrosine-protein kinase ZAP-70 (Homo sapiens) (UniProt P43403); assay: Inhibition of human ZAP-70 assessed as residual activity at 1 uM relative to control
[25] = target: Ephrin type-A receptor 1 (Homo sapiens) (UniProt P21709); assay: Inhibition of human EphA1 assessed as residual activity at 1 uM relative to control
[26] = target: RAF proto-oncogene serine/threonine-protein kinase (Homo sapiens) (UniProt P04049); assay: Inhibition of RAF1 (unknown origin) assessed as residual activity at 10 uM relative to control
SK-OV-3 = assay: Antiproliferative activity against human SKOV3 cells after 3 days by sulforhodamine B assay; type: functional; details: SK-OV-3, 72 h; in short: as §1
[27] = target: Serine/threonine-protein kinase Nek11 (Homo sapiens) (UniProt Q8NG66); assay: Inhibition of human NEK11 assessed as residual activity at 1 uM relative to control
[28] = target: Proto-oncogene tyrosine-protein kinase receptor Ret (Homo sapiens) (UniProt P07949); assay: Inhibition of RET (unknown origin) assessed as residual activity at 1 uM relative to control
[29] = target: Tyrosine-protein kinase Lck (Homo sapiens) (UniProt P06239); assay: Inhibition of human Lck assessed as residual activity at 1 uM relative to control

Sequence of Insulin-like growth factor 1 receptor (Homo sapiens) (P08069 31-736 limits assumed): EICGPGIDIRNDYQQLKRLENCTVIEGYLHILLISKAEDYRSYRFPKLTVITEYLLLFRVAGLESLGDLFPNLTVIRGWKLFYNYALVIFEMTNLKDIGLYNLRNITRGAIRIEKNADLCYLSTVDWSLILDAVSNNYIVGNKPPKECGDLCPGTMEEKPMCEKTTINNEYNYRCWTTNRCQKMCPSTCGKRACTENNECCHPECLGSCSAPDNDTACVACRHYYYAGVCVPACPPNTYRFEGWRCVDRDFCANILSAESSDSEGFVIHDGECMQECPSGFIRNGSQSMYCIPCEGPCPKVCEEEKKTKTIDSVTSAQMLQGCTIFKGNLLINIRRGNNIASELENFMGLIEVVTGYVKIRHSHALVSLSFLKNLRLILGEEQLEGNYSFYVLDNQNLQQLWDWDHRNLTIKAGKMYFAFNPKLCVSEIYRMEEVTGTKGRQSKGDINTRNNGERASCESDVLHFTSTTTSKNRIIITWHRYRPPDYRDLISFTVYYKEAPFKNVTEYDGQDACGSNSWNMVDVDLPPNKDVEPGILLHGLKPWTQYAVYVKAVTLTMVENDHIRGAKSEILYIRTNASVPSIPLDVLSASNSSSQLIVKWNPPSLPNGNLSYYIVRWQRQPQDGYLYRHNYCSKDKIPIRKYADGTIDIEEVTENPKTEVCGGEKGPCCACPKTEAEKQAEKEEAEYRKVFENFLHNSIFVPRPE
Sequence of Insulin-like growth factor 1 receptor (Homo sapiens) (P08069 741-1367 limits assumed): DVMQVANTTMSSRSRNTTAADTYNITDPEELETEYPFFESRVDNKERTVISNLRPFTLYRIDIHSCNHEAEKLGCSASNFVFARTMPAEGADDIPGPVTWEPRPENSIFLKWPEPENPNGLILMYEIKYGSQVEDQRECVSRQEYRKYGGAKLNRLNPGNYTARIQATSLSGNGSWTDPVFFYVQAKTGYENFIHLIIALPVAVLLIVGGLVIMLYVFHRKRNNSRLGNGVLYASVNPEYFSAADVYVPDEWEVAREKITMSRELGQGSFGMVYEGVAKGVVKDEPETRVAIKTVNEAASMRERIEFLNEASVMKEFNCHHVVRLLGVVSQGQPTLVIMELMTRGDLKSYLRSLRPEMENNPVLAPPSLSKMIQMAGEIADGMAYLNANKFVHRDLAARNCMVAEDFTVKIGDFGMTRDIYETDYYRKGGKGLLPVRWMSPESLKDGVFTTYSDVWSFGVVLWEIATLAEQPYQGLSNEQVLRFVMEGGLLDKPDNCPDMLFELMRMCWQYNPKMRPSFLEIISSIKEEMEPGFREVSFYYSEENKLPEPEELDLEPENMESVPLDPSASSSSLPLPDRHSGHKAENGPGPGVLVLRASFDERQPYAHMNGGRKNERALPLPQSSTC
Sequence of Eukaryotic elongation factor 2 kinase (Homo sapiens) (O00418 whole entry): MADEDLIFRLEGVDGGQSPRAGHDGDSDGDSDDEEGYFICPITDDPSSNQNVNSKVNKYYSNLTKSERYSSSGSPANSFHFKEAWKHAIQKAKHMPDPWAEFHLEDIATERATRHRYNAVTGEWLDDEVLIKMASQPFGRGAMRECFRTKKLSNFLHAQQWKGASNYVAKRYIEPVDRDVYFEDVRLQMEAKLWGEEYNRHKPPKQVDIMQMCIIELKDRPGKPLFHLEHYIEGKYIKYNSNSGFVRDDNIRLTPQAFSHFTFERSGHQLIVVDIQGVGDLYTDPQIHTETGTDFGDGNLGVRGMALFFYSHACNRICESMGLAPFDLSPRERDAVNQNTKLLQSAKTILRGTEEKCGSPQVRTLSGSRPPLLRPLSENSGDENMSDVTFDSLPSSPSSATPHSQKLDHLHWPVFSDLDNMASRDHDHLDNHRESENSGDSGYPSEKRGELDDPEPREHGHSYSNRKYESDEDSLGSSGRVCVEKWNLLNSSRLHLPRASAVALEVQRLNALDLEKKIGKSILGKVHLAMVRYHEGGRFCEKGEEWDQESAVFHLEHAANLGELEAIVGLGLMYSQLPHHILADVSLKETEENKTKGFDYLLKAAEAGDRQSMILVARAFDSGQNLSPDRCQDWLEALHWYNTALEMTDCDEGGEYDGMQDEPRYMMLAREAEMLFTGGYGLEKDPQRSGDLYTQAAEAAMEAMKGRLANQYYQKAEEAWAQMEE
Sequence of Tyrosine-protein kinase Mer (Homo sapiens) (Q12866 whole entry): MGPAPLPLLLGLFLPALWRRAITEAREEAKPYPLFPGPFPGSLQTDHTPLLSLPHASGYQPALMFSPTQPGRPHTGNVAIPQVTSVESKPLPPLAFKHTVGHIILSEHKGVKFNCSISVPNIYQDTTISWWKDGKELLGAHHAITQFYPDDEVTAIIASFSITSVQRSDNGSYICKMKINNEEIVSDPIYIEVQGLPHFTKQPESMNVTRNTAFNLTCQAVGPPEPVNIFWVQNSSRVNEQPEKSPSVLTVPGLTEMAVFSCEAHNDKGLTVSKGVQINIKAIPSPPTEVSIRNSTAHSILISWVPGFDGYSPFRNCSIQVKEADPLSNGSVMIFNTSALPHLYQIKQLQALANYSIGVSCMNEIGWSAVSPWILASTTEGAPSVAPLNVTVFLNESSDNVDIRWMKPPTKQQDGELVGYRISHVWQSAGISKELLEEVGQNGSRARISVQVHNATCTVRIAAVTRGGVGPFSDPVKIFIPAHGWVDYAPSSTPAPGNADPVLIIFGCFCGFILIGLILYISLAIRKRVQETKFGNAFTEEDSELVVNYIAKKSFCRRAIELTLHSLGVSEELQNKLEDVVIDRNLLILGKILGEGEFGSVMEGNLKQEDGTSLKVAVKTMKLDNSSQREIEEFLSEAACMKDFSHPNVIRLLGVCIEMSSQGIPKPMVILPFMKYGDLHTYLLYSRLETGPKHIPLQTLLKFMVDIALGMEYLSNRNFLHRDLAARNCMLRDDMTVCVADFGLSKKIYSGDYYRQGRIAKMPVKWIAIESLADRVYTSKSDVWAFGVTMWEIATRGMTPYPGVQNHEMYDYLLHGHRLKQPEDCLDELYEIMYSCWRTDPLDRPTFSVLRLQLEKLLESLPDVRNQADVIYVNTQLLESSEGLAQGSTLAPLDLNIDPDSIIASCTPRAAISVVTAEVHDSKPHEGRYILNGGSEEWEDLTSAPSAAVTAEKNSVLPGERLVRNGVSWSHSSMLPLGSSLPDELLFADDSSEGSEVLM
Sequence of Receptor-interacting serine/threonine-protein kinase 2 (Homo sapiens) (O43353 whole entry): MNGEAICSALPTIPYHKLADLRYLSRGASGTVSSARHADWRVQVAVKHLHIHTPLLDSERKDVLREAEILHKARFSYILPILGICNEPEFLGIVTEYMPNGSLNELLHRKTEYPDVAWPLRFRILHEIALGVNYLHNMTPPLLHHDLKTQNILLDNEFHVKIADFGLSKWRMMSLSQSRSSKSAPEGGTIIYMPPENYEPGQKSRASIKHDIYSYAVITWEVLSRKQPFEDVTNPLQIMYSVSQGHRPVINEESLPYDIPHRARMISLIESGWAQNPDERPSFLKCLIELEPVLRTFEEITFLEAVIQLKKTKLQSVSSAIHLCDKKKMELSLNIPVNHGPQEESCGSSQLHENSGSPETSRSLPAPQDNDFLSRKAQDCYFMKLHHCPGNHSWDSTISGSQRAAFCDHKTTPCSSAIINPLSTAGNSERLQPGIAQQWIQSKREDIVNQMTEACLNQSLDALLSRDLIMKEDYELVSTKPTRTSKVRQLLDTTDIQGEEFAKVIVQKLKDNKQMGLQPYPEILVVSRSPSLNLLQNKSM
Sequence of Vascular endothelial growth factor receptor 2 (Homo sapiens) (P35968 whole entry): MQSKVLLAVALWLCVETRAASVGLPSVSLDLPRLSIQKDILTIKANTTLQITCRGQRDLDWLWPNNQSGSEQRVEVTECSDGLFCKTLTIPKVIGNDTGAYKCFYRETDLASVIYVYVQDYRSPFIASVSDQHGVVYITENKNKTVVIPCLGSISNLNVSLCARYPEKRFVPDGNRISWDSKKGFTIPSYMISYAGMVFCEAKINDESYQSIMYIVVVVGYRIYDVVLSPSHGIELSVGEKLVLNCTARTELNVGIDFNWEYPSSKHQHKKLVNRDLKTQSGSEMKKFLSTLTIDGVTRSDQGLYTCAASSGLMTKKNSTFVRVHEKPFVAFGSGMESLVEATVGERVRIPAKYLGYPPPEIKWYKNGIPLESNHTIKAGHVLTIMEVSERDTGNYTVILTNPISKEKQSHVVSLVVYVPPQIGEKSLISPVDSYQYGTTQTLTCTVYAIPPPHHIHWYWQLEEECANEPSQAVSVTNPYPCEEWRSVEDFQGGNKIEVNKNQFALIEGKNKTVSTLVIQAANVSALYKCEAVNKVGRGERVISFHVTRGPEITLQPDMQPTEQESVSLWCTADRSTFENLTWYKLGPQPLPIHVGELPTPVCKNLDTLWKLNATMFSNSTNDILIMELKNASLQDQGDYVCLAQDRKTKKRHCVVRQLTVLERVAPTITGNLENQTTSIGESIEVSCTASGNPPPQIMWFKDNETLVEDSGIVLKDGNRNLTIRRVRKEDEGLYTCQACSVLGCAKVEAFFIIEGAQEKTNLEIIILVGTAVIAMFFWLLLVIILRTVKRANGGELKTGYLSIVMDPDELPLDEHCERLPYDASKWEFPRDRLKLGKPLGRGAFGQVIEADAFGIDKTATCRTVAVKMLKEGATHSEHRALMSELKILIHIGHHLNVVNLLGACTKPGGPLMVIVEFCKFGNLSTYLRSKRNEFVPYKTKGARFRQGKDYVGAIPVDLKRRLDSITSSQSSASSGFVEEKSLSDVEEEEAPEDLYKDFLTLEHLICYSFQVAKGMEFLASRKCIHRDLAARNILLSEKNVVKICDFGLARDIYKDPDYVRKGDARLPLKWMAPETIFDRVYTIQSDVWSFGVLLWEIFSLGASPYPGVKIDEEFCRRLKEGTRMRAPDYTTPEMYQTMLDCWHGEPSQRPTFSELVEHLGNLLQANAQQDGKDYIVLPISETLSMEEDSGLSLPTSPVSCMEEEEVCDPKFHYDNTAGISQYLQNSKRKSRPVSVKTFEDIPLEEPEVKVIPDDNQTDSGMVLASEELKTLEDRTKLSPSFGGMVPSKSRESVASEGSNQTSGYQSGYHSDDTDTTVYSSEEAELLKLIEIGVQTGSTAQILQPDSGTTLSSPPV

## O=C1Nc2ncccc2/C1=C1/Nc2ncccc2C1=O
[1]
  Activity: 95%
[2]
  Activity: 87%
SF-295
  GI50: 0.257 µM
[3]
  Activity: 99%
[4]
  Activity: 85%
[5]
  Activity: 100%
[6]
  Activity: 76%
U-251
  GI50: 1.1 µM
[7]
  Activity: 98%
[8]
  Activity: 100%
[9]
  Activity: 85%
[10]
  Activity: 89%
[11]
  Activity: 91%
[12]
  Activity: 93%
[13]
  Activity: 94%
[14]
  Activity: 94%
[15]
  GI50: 0.502 µM
[16]
  Activity: 94%
[17]
  Activity: 116%
[18]
  Activity: 120%
[19]
  Activity: 89%
[20]
  Activity: 102%
[21]
  Activity: 91%
[22]
  Activity: 123%
[23]
  Activity: 88%
[24]
  Activity: 78%
[25]
  Activity: 111%
[26]
  Activity: 86%
SK-OV-3
  GI50: 3.95 µM
[27]
  Activity: 73%
[28]
  Activity: 97%
[29]
  Activity: 55%
